Test results from article PMC7557949 (ACS Omega, 2020).
Converted amounts (≈) assume the structure as drawn.

How the values were obtained:
[1] = Cytotoxicity test on Vero cell line; format: cell-based; settings: African green monkey, uninfected Vero cells
Summary of the method: (§1)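 Test compound was dissolved at 50 mg/mL in DMSO and decontaminated with 100× antimycotic–antibiotic mix. Cells were seeded at 2 × 10^5 cells/mL and grown 24 h at 37 °C, 5% CO2, to monolayers. Bi-fold dilutions in DMEM were applied for 72 h. Read by daily microscopy for morphology and by trypan blue (0.4%) viable counts. CC50 taken as the concentration giving 50% of untreated-cell OD492.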

[2] = Cytotoxicity test on BGM cell line; format: cell-based; settings: African green monkey, uninfected BGM cells
Summary of the method: as §1

[3] = system: hepatitis A virus HM 175 (HAV HM 175); test: Plaque assay, antiviral activity against HAV HM 175; format: cell-based
Summary of the method: (§2)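 Plaque reduction. Nontoxic dilutions of test compound were mixed 1:1 with virus at 1 × 105, 1 × 106 or 1 × 107, for 0.5 h at 37 °C. 10-fold dilutions went onto BGM (CBV4), FRHK4 (HAV HM 175) or Hep-2 (adenovirus 7), with 1 h adsorption at 37 °C. Overlay was 2× DMEM plus 1% agarose. Cells were formalin-fixed and crystal violet-stained, and plaques counted. Triplicate. IC50 is the half-maximal plaque-reduction concentration.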

[4] = system: ED-43/SG-Feo (VYG) replicon of hepatitis C virus genotype 4a (HCVcc); test: Antiviral bioassay against ED-43/SG-Feo; format: cell-based; settings: nontoxic dose of compound; average of three independent measurements
Summary of the method: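 Huh 7.5 cells carrying the ED-43/SG-Feo (VYG) HCV genotype 4a subgenomic replicon were treated with the nontoxic dose of test compound. Replicon RNA copies were quantified by TaqMan qRT-PCR, and the result was expressed as percent reduction.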

[5] = target: Hsp90α (Homo sapiens, UniProt P07900); test: Hsp90α; format: biochemical; settings: for inhibition at 0.1 µg/mL: read-out: percentage inhibition of Hsp90α at 0.1 (μg/mL); for inhibition at 1 µg/mL: read-out: percentage inhibition of Hsp90α at 1 (μg/mL); for inhibition at 10 µg/mL: read-out: percentage inhibition of Hsp90α at 10 (μg/mL); for inhibition at 100 µg/mL: read-out: percentage inhibition of Hsp90α at 100 (μg/mL)
Summary of the method: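 AlphaScreen kit assay for Hsp90α C-terminal binding to PPID. Hsp90α was diluted to 1.5 ng/μL in assay buffer and premixed with test compound. The reaction was started with PPID diluted to 10 ng/μL and run 30 min at room temperature. Glutathione acceptor beads were added for 30 min, then streptavidin donor beads for 1 h, and Alpha counts read. Triplicate; percent inhibition calculated against control.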

[6] = Cytotoxicity test on FRHK-4 cell line; format: cell-based; settings: rhesus monkey, uninfected FRHK-4 cells
Summary of the method: as §1

[7] = system: herpes simplex virus type 1 (HSV-1); test: Plaque assay, antiviral activity against HSV-1; format: cell-based; settings: Human alphaherpesvirus 1, Vero
[8] = system: C. albicans (ATCC:10231); test: Agar well diffusion, inhibition zone; format: cell-based, Candida albicans; settings: 15 mg/mL, 100 μL per well; mm ± SD
Summary of the method: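 Fungal plates were poured and agar dried 15 min. 6 mm wells were cut with a sterile borer and filled with 100 μL test compound solution at 15 mg/mL. Inhibition zone diameter (mm) was read after 48 h incubation. Triplicate, reported as mm ± SD.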

[9] = system: K. pneumonia (ATCC:4415); test: Agar well diffusion, inhibition zone; format: cell-based, Klebsiella pneumonia; settings: 15 mg/mL, 100 μL per well; mm ± SD
Summary of the method: (§3)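 Agar well diffusion. Saline inoculum adjusted to McFarland 0.5 ([…]), i.e. OD 0.13 at 625 nm, and swabbed over dried agar. After 15 min drying, 6 mm wells received 100 μL of test compound at 15 mg/mL. Plates incubated at 37 °C; bacterial zones read in mm after 24 h incubation […]. Triplicate, reported as mm ± SD. Gentamicin and ampicillin served as reference drugs.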

[10] = system: S. mutans (ATCC:25175); test: Agar well diffusion, inhibition zone; format: cell-based; settings: for zone of inhibition at 15000 µg/mL: Streptococcus mutans, 24 h, read-out: diameter of the IZ, S. mutans (ATCC:25175)
Summary of the method: as §3

[11] = system: S. aureus (ATCC:6538); test: Agar well diffusion, inhibition zone; format: cell-based, Staphylococcus aureus; settings: for zone of inhibition at 15000 µg/mL: Staphylococcus aureus, 24 h, read-out: diameter of the IZ, S. aureus (ATCC:6538)
Summary of the method: as §3

[12] = system: P. aeruginosa (ATCC:27853); test: Agar well diffusion, inhibition zone; format: cell-based, Pseudomonas aeruginosa; settings: 15 mg/mL, 100 μL per well; mm ± SD
Summary of the method: as §3

[13] = system: adenovirus type 7 (HAdV7); test: Plaque assay, antiviral activity against adenovirus type 7; format: cell-based; settings: nontoxic dose of compound; average of three independent measurements
Summary of the method: as §2

[14] = system: E. coli (ATCC:3008); test: Agar well diffusion, inhibition zone; format: cell-based, Escherichia coli; settings: 15 mg/mL, 100 μL per well; mm ± SD
Summary of the method: as §3

[15] = target: T1, dihydrofolate reductase (DHFR) (Homo sapiens, UniProt P00374); test: DHFR inhibitor screening assay; format: biochemical; settings: for IC50: IC50 on the DHFR, average of three measurements; for inhibition at 0.01 µg/mL: read-out: percent inhibition of DHFR at 0.01 (μg/mL); for inhibition at 0.1 µg/mL: read-out: percent inhibition of DHFR at 0.1 (μg/mL); for inhibition at 1 µg/mL: read-out: percent inhibition of DHFR at 1 (μg/mL); for inhibition at 10 µg/mL: read-out: percent inhibition of DHFR at 10 (μg/mL)
T1 sequence (P00374 1-187): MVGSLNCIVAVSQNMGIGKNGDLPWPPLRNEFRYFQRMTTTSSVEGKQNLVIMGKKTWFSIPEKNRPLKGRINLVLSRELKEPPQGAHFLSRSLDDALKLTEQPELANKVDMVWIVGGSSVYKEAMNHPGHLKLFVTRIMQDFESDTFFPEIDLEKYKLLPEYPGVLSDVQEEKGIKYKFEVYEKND

[16] = system: E. coli (ATCC:3008); test: MIC, twofold serial dilution in agar; format: cell-based; settings: Escherichia coli, read-out: MIC, E. coli (ATCC:3008)
[17] = system: K. pneumonia (ATCC:4415); test: MIC, twofold serial dilution in agar; format: cell-based; settings: Klebsiella pneumoniae, read-out: MIC, K. pneumonia (ATCC:4415)
[18] = system: P. aeruginosa (ATCC:27853); test: MIC, twofold serial dilution in agar; format: cell-based; settings: Pseudomonas aeruginosa, read-out: MIC, P. aeruginosa (ATCC:27853)
[19] = system: S. mutans (ATCC:25175); test: MIC, twofold serial dilution in agar; format: cell-based; settings: Streptococcus mutans, read-out: MIC, S. mutans (ATCC:25175)
[20] = system: S. aureus (ATCC:6538); test: MIC, twofold serial dilution in agar; format: cell-based; settings: Staphylococcus aureus, read-out: MIC, S. aureus (ATCC:6538)
[21] = system: C. albicans (ATCC:10231); test: MIC, twofold serial dilution in agar; format: cell-based, Candida albicans
Summary of the method: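 Test compound and reference drugs (ampicillin, gentamicin, nystatin) were made as 1000 μg/mL DMSO stocks, then diluted twofold to 500, 250, 125, 62.5 and 31.25 μg/mL. Dilutions were mixed into sterile nutrient agar, and a defined microbial inoculum was applied to the agar surface. Plates incubated at 37 °C in a humid chamber.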

[22] = 15 mg/mL, 100 μL per well, mm ± SD

Chain of Hsp90α (P07900 535-732 limits assumed): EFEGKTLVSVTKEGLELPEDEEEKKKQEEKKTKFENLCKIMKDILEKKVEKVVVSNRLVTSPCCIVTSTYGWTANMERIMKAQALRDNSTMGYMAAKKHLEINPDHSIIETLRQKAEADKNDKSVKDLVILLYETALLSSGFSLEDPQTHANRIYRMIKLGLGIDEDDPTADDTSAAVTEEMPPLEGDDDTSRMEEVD

| MIC [16] [µg/mL] | Structure (SMILES) | CC50 at 72 h [1] [µg/mL] | CC50 at 72 h [2] [µg/mL] | mean % of reduction, HCVcc genotype 4 [4] [%] | inhibition at 0.1 µg/mL [5] [%] | inhibition at 1 µg/mL [5] [%] | inhibition at 10 µg/mL [5] [%] | inhibition at 100 µg/mL [5] [%] | IC50 [7] [µg/mL] | diameter of the IZ, C. albicans (ATCC:10231) [8] | diameter of the IZ, P. aeruginosa (ATCC:27853) [12] | mean % of reduction, adenovirus type 7 [13] [%] | diameter of the IZ, E. coli (ATCC:3008) [14] | IC50 [15] [µM] | inhibition at 0.01 µg/mL [15] [%] | inhibition at 0.1 µg/mL [15] [%] | inhibition at 1 µg/mL [15] [%] | inhibition at 10 µg/mL [15] [%] | zone of inhibition at 15000 µg/mL [10] [mm] | zone of inhibition at 15000 µg/mL [11] [mm] | also measured |
| --- | --- | --- | --- | --- | --- | --- | --- | --- | --- | --- | --- | --- | --- | --- | --- | --- | --- | --- | --- | --- | --- |
| – | CCOC(=O)c1cc(C#N)c(=O)n(NS(=O)(=O)c2ccccc2)c1N [15c, Ethyl 2-Amino-5-cyano-6-oxo-1-(phenylsulfonamido)-1,6-dihydropyridine-3-carboxylate] | 250 (≈ 690 µM) | 260 (≈ 718 µM) | 20.0 ± 0.15 | 8.42 | 26.1 | 48.7 | 72.7 | 90 (≈ 248 µM) | no activity | no activity | 36.7 ± 0.30 | no activity | – | – | – | – | – | – | – | IC50 ([3]; Hepatovirus A, FRhK-4): 88 µg/mL (≈ 243 µM); CC50 at 72 h [6]: 260 µg/mL (≈ 718 µM); diameter of the IZ, K. pneumonia (ATCC:4415) [9]: no activity; diameter of the IZ, S. mutans (ATCC:25175) [10, 22]: no activity; diameter of the IZ, S. aureus (ATCC:6538) [11, 22]: no activity |
| 31.2 (≈ 65.4 µM) | CNC(C)C1CCC(N)C(OC2C(N)CC(N)C(OC3OCC(C)(O)C(NC)C3O)C2O)O1 (stereo not shown) [gentamicin] | – | – | – | – | – | – | – | – | – | 35.0 ± 0.1 mm | – | 25.0 ± 0.1 mm | – | – | – | – | – | – | – | MIC [17]: 62.5 µg/mL (≈ 131 µM); MIC [18]: 125 µg/mL (≈ 262 µM) |
| 250 (≈ 999 µM) | Nc1ccc(S(=O)(=O)Nc2ncccn2)cc1 [sulfadiazine, reference compound] | – | – | – | – | – | – | – | – | no activity | 24.0 ± 1.4 mm | – | 19.8 ± 0.4 mm | 0.803 | 28.7 | 46.8 | 60.2 | 76.7 | 16.3 ± 1.1 | 31.3 ± 2.1 | MIC [17]: 250 µg/mL (≈ 999 µM); MIC [19]: 125 µg/mL (≈ 499 µM); MIC [20]: 500 µg/mL (≈ 2000 µM); MIC [18]: 250 µg/mL (≈ 999 µM) |
| – | C[C@@H]1[C@H](O)[C@@H](C)/C=C/C=C/CC/C=C/C=C/C=C/C=C/C(O[C@H]2O[C@H](C)[C@@H](O)[C@H](N)[C@@H]2O)CC2O[C@](O)(CC(O)C(O)CCC(O)CC(O)CC(O)CC(=O)O[C@H]1C)CC(O)C2C(=O)O (stereo partly shown) [nystatin, reference compound] | – | – | – | – | – | – | – | – | 28.0 ± 0.2 mm | – | – | – | – | – | – | – | – | – | – | MIC, C. albicans (ATCC:10231) [21]: 31.25 µg/mL (≈ 33.7 µM) |

| Structure (SMILES) | MIC [16] [µg/mL] | CC50 at 72 h [1] [µg/mL] | CC50 at 72 h [2] [µg/mL] | mean % of reduction, HCVcc genotype 4 [4] [%] | inhibition at 0.1 µg/mL [5] [%] | inhibition at 1 µg/mL [5] [%] | inhibition at 10 µg/mL [5] [%] | inhibition at 100 µg/mL [5] [%] | IC50 [7] [µg/mL] | diameter of the IZ, C. albicans (ATCC:10231) [8] | diameter of the IZ, P. aeruginosa (ATCC:27853) [12] | mean % of reduction, adenovirus type 7 [13] [%] | diameter of the IZ, E. coli (ATCC:3008) [14] | IC50 [15] [µM] | inhibition at 0.01 µg/mL [15] [%] | inhibition at 0.1 µg/mL [15] [%] | inhibition at 1 µg/mL [15] [%] | inhibition at 10 µg/mL [15] [%] | zone of inhibition at 15000 µg/mL [10] [mm] | zone of inhibition at 15000 µg/mL [11] [mm] | also measured |
| --- | --- | --- | --- | --- | --- | --- | --- | --- | --- | --- | --- | --- | --- | --- | --- | --- | --- | --- | --- | --- | --- |
| CCOC(=O)c1cc(C#N)c(=O)n(NS(=O)(=O)c2ccc(C)cc2)c1N [15d, Ethyl 2-Amino-5-cyano-1-(4-methylphenylsulfonamido)-6-oxo-1,6-dihydropyridine-3-carboxylate] | 1000 (≈ 2660 µM) | 220 (≈ 584 µM) | 240 (≈ 638 µM) | 20.0 ± 0.20 | 10.5 | 25.9 | 57.4 | 89.9 | 90 (≈ 239 µM) | – | – | 30.0 ± 0.10 | 19.6 ± 1.5 mm | 12.4 | 11.1 | 20.7 | 39.9 | 56.1 | 9 ± 1 | 11.3 ± 1.1 | mean % of reduction, HAV HM 175 ([3]; nontoxic dose of compound, average of three independent measurements): 36.7 ± 0.25% |
